In ChEMBL document CHEMBL4346672, “Antimicrobial and KPC/AmpC inhibitory activity of functionalized benzosiloxaboroles” (Eur J Med Chem, 2019):
In brackets after ≈: the same amount, converted by molar mass. Activity calls are given as the source filed them. The calls are words filed in the database; no cut-off is given here.

Test system: Proteus mirabilis
Test: Antibacterial activity against Proteus mirabilis ATCC 12453 assessed as diameter of zone inhibition measured after 18 hrs by CLSI disc diffusion method
Assay type: functional
Settings: not given
How it was run: (§1)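 Disc diffusion on Mueller-Hinton II agar. Compounds dissolved in DMSO. Strains stored at -80 °C and subcultured twice on tryptic soy agar before testing. Inhibition zones read after 35 °C, 18 h.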

| Structure (SMILES) | diameter of the inhibition zone (DIZ) |
| --- | --- |
| C[Si]1(C)OB(O)c2ccc(Cl)cc21 | inactive |

Test system: Enterococcus faecalis
Test: Antibacterial activity against Enterococcus faecalis ATCC 29212 measured after 18 hrs by CLSI broth dilution method
Assay type: functional
Settings: ATCC 29212, 18 h
How it was run: (§2)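 Broth MIC in Mueller-Hinton II broth following CLSI, compounds dissolved in DMSO. Strains subcultured twice on tryptic soy agar before testing. Growth read after 35 °C, 18 h.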

| MIC | Structure (SMILES) |
| --- | --- |
| 100 µg/mL (≈ 471 µM) | C[Si]1(C)OB(O)c2ccc(Cl)cc21 |

Test system: Bordetella bronchiseptica
Test: Antibacterial activity against Bordetella bronchiseptica ATCC 4617 measured after 18 hrs by CLSI broth dilution method
Assay type: functional
Settings: ATCC 4617, 18 h
How it was run: as §2

| MIC | Structure (SMILES) |
| --- | --- |
| 400 µg/mL (≈ 1880 µM) | C[Si]1(C)OB(O)c2ccc(Cl)cc21 |

Test system: Klebsiella pneumoniae
Test: Antibacterial activity against Klebsiella pneumoniae ATCC 13883 measured after 18 hrs by CLSI broth dilution method
Assay type: functional
Settings: ATCC 13883, 18 h
How it was run: as §2

| MIC | Structure (SMILES) |
| --- | --- |
| 400 µg/mL (≈ 1880 µM) | C[Si]1(C)OB(O)c2ccc(Cl)cc21 |

Test system: Enterococcus faecium
Test: Antibacterial activity against Enterococcus faecium ATCC 6057 assessed as diameter of zone inhibition measured after 18 hrs by CLSI disc diffusion method
Assay type: functional
Settings: not given
How it was run: as §1

| Structure (SMILES) | diameter of the inhibition zone (DIZ) |
| --- | --- |
| C[Si]1(C)OB(O)c2ccc(Cl)cc21 | 14 mm |

Test system: Proteus mirabilis
Test: Antibacterial activity against Proteus mirabilis ATCC 12453 measured after 18 hrs by CLSI broth dilution method
Assay type: functional
Settings: ATCC 12453, 18 h
How it was run: as §2

| MIC | Structure (SMILES) |
| --- | --- |
| > 400 µg/mL | C[Si]1(C)OB(O)c2ccc(Cl)cc21 |

Test system: Acinetobacter baumannii
Test: Antibacterial activity against Acinetobacter baumannii ATCC 19606 assessed as diameter of zone inhibition measured after 18 hrs by CLSI disc diffusion method
Assay type: functional
Settings: not given
How it was run: as §1

| Structure (SMILES) | diameter of the inhibition zone (DIZ) |
| --- | --- |
| C[Si]1(C)OB(O)c2ccc(Cl)cc21 | 13 mm |

Test system: Klebsiella pneumoniae
Test: Antibacterial activity against Klebsiella pneumoniae ATCC 13883 assessed as fold reduction of MIC in presence of efflux pump inhibitor PAbetaN incubated for 18 hrs by broth microdilution method
Assay type: functional
Settings: not given
How it was run: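 MICs determined with and without PAβN at 50 mg/L in Mueller-Hinton broth containing 1 mM MgSO₄. 2-fold serial dilutions per CLSI. Fold change taken from the paired MICs after 35 °C, 18 h.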

| Structure (SMILES) | fold change (FC) |
| --- | --- |
| C[Si]1(C)OB(O)c2ccc(Cl)cc21 | 32 |

Test system: Bacillus subtilis
Test: Antibacterial activity against Bacillus subtilis ATCC 6633 assessed as diameter of zone inhibition measured after 18 hrs by CLSI disc diffusion method
Assay type: functional
Settings: not given
How it was run: as §1

| Structure (SMILES) | diameter of the inhibition zone (DIZ) |
| --- | --- |
| C[Si]1(C)OB(O)c2ccc(Cl)cc21 | 34 mm |

Test system: Candida parapsilosis
Test: Antifungal activity against Candida parapsilosis ATCC 22019 assessed as decrease in fungal cell growth at 0.78 to 12.5 mg/L incubated for 24 hrs by CLSI broth dilution method
Assay type: functional
Settings: Lodderomyces parapsilosis, ATCC 22019, 24 h
How it was run: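 Yeast broth dilution in RPMI 1640 with 2% glucose, compounds in DMSO. Yeasts pre-grown on Sabouraud dextrose agar. Growth read after 35 °C, 24 h.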

| MIC | Structure (SMILES) |
| --- | --- |
| 25 µg/mL (≈ 118 µM) | C[Si]1(C)OB(O)c2ccc(Cl)cc21 |

Test system: Serratia marcescens
Settings: ATCC 13880

| Structure (SMILES) | DIZ |
| --- | --- |
| C[Si]1(C)OB(O)c2ccc(Cl)cc21 | inactive |

Test system: Pichia kudriavzevii
Test: Antifungal activity against Candida krusei ATCC 6258 assessed as diameter of zone inhibition incubated for 24 hrs by CLSI disc diffusion method
Assay type: functional
Settings: not given
How it was run: (§3)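 Yeast disc diffusion on Mueller-Hinton agar supplemented with 2% glucose and 0.5 mg/L methylene blue. Compounds in DMSO. Yeasts subcultured on Sabouraud dextrose agar before testing. Zones read after 35 °C, 24 h.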

| Structure (SMILES) | diameter of the inhibition zone (DIZ) |
| --- | --- |
| C[Si]1(C)OB(O)c2ccc(Cl)cc21 | 26 mm |

Test system: Serratia marcescens
Test: Antibacterial activity against Serratia marcescens ATCC 13880 measured after 18 hrs by CLSI broth dilution method
Assay type: functional
Settings: ATCC 13880, 18 h
How it was run: as §2

| MIC | Structure (SMILES) |
| --- | --- |
| > 400 µg/mL | C[Si]1(C)OB(O)c2ccc(Cl)cc21 |

Test system: Escherichia coli
Test: Antibacterial activity against Escherichia coli ATCC 25922 assessed as diameter of zone inhibition measured after 18 hrs by CLSI disc diffusion method
Assay type: functional
Settings: not given
How it was run: as §1

| Structure (SMILES) | diameter of the inhibition zone (DIZ) |
| --- | --- |
| C[Si]1(C)OB(O)c2ccc(Cl)cc21 | inactive |

Test system: Candida albicans
Test: Antifungal activity against Candida albicans ATCC 90028 assessed as diameter of zone inhibition incubated for 24 hrs by CLSI disc diffusion method
Assay type: functional
Settings: not given
How it was run: as §3

| Structure (SMILES) | diameter of the inhibition zone (DIZ) |
| --- | --- |
| C[Si]1(C)OB(O)c2ccc(Cl)cc21 | 28 mm |

Test system: Acinetobacter baumannii
Test: Antibacterial activity against Acinetobacter baumannii ATCC 19606 measured after 18 hrs by CLSI broth dilution method
Assay type: functional
Settings: ATCC 19606, 18 h
How it was run: as §2

| MIC | Structure (SMILES) |
| --- | --- |
| 400 µg/mL (≈ 1880 µM) | C[Si]1(C)OB(O)c2ccc(Cl)cc21 |

Test system: Klebsiella pneumoniae
Settings: ATCC 13883

| Structure (SMILES) | DIZ |
| --- | --- |
| C[Si]1(C)OB(O)c2ccc(Cl)cc21 | inactive |

Test system: Bordetella bronchiseptica
Test: Antibacterial activity against Bordetella bronchiseptica ATCC 4617 assessed as diameter of zone inhibition measured after 18 hrs by CLSI disc diffusion method
Assay type: functional
Settings: not given
How it was run: as §1

| Structure (SMILES) | diameter of the inhibition zone (DIZ) |
| --- | --- |
| C[Si]1(C)OB(O)c2ccc(Cl)cc21 | 11 mm |
